In general, IC50 refers to the concentration that gives 50% inhibition. By inhibition is commonly meant how much of the control response was suppressed.

In assay [1] the target is Acidic phospholipase A2 EC-I (Echis carinatus, UniProt Q7T3S7). Nature of the assay: In vitro inhibitory concentration against phospholipase A2 of Echis carinatus venom.
The target of assay [2] is T1, Basic phospholipase A2 1 (Naja melanoleuca, UniProt P00599).
T1 sequence (P00599 whole entry): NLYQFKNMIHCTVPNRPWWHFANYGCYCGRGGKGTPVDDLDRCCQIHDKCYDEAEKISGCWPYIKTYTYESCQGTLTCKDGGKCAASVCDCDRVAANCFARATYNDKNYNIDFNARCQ
The assay can be described thus: In vitro inhibitory concentration against phospholipase A2 of Naja melanoleuca venom.

Assay [3] has as its system Protobothrops elegans. The assay can be described thus: Percent inhibition of hyaluronidase from Trimeresurus elegans venom. The following applies: concentration not given here. Further details: concentration or dose not given beside the values.
Assay [4] deals with Naja naja. The assay can be described thus: Percent inhibition of hyaluronidase from Naja naja naja venom; NI = No inhibition.
The test system of assay [5] is Daboia russelii russelii. The assay can be described thus: Percent inhibition of hyaluronidase from Vipera russelli russelli venom. More on the design: concentration or dose not given beside the values. As to conditions: concentration not given here.
The target of assay [6] is T2, Basic phospholipase A2 PLA-A (Trimeresurus flavoviridis, UniProt P59264).
T2 sequence (P59264 whole entry): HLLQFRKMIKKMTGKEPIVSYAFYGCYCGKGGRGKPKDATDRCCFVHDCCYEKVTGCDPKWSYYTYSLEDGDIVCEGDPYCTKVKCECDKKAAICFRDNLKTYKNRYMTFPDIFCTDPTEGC
The assay can be described thus: In vitro inhibitory concentration against phospholipase A2 of Trimeresurus flavoviridis venom. Further details: species or system Protobothrops flavoviridis.

A short description of assay [7]: In vitro Inhibitory concentration against phospholipase A2 activity of synovial fluid. More on the design: species or system Homo sapiens.
The subject of assay [8] is Mus musculus. The assay can be described thus: Edema ratio expressed as weight of edematous leg to 100/weight of normal leg in mice upon injection of 300 uM compound pre-incubated with 1 ug phospholipase A2 of Naja melanoleuca at 37 degree C for 1 h into mice foot pads. Type of assay: functional. In outline:
(§1)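 Each PLA2 enzyme (1 µg) was preincubated with compound (300 µM) at 37 °C for 1 h, then injected into the right hind footpad of mice (22–24 g) in saline. The left footpad received saline as control. After 45 min the mice were killed, and both legs were cut at the ankle and weighed. Edema ratio = edematous leg weight × 100 / normal leg weight. Results given as mean SD (n = 4); Student's t test, P < 0.05.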

For assay [9], the system named is Naja melanoleuca. Nature of the assay: Percent inhibition of hyaluronidase from Naja melanoleuca venom; NI = No inhibition.
Assay [10] concerns Naja naja. Nature of the assay: Percent inhibition of hyaluronidase from Naja naja naja venom. Further details: concentration or dose not given beside the values. The following applies: concentration not given here.
Assay [11] relates to Mus musculus. The assay can be described thus: Edema ratio expressed as weight of edematous leg to 100/weight of normal leg in mice upon injection of 300 uM compound preincubated with 1 ug phospholipase A2 of Synovial fluid at 37 C for 1 hr into the mice foot pads. Type of assay: functional. An outline of the steps: as §1
Assay [12] relates to Mus musculus. Nature of the assay: Edema ratio expressed as weight of edematous leg to 100/weight of normal leg in mice upon injection of 300 uM compound pre-incubated with 1 ug phospholipase A2 of Echis carinatus at 37 C for 1 h into the mice foot pads. Type of assay: functional. An outline of the steps: as §1
Assay [13] concerns Mus musculus. The assay can be described thus: Edema ratio expressed as weight of edematous leg to 100/weight of normal leg in mice upon injection of 300 uM compound preincubated with 1 ug phospholipase A2 of Trimeresurus flavoviridis at 37 C for 1 hr into the mice foot pads. Type of assay: functional. In outline:
as §1

The subject of assay [14] is Daboia russelii russelii. The assay can be described thus: Percent inhibition of hyaluronidase from Vipera russelli russelli venom; NI = No inhibition.
The test system of assay [15] is Protobothrops elegans. The assay can be described thus: Percent inhibition of hyaluronidase from Trimeresurus elegans venom; NI = No inhibition.

The source made the active and inactive calls. No cut-off for these calls is given here.

Sequence of Acidic phospholipase A2 EC-I (Q7T3S7 17-136 limits assumed): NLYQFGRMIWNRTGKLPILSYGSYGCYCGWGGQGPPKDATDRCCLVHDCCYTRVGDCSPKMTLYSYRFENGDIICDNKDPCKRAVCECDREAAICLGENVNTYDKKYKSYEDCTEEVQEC

For the compound `Cc1cc(C(=O)c2cccc(Cl)c2Cl)ccc1OC(=O)c1ccccc1`, the 50% inhibitory concentration (IC50) in assay [1] is 112 µM; in assay [2], 132 µM; in assay [6] it was 89 µM; in assay [7], 156 µM. Further, the values for the inhibition in assay [3] and in assay [5] were 33.1% and 26.2%, respectively. In addition, the inhibition entry in assay [4] is “inactive”.
Consider `Cc1ccc(C(=O)Oc2ccc(C)cc2C(=O)c2ccc(C)cc2)cc1`, for which the Ratio in assay [8] was 103. The half-inhibitory concentration (IC50) was 96 µM in assay [1], 57 µM in [2], 108 µM in [6] and 123 µM in [7]. Moreover, the inhibition came out at 76.8% in assay [3], 46% in assay [5] and 69.3% in [10]. Further, in assay [9], the inhibition result is “inactive”.
Consider `Cc1ccc(OC(=O)c2cccc(Cl)c2)c(C(=O)c2cccc(Cl)c2)c1`, for which the Ratio came to 101 in assay [11], 101 in assay [12], 101 in assay [8] and 102 in [13]. Besides, the IC50 in assay [1] was found to be 2.3 µM; in [2] it was 2.9 µM; in assay [6], 2.5 µM; in assay [7] it was 2.5 µM. Besides, the inhibition was 92.5% in assay [3], 87.8% in [5] and 89.3% in [10].
As for `Cc1ccc(C(=O)Oc2ccc(C(=O)c3ccccc3C)cc2C)cc1`, the Ratio in assay [11] turned out to be 101. Also, the IC50 in [1] turned out to be 87 µM; in [2], 73 µM; in [6] it was 75 µM; in [7] it was 56 µM. The results for the inhibition in assay [3], in [5] and in [10] were 48.9%, 36.9% and 42.4%, respectively.
With `C[C@H]1[C@H](C)CC[C@]2(C(=O)O)CC[C@]3(C)C(=CC[C@@H]4[C@@]5(C)CC[C@H](O)C(C)(C)[C@@H]5CC[C@]43C)[C@H]12` [URSOLIC ACID], the IC50 in assay [1] turned out to be 2.3 µM; in assay [2], 2.9 µM.
Take `Cc1ccc(OC(=O)c2ccccc2C)c(C(=O)c2ccccc2C)c1`: the Ratio in assay [11] was 106; in assay [8], 102. For the same compound, the IC50 in assay [1] turned out to be 105 µM; in assay [2] it was 98 µM; in [6], 139 µM; in assay [7], 86 µM. Besides, the inhibition was 42.4% in assay [3] and 58.7% in [10]. Also, the inhibition result in assay [14] was “inactive”.
Take `O=C(Oc1ccc(Cl)cc1C(=O)c1cccc(Cl)c1Cl)c1ccccc1`: the Ratio in [11] came to 102; in assay [12], 103; in [8], 104; in assay [13], 105. The IC50 in assay [1] was 40 µM; in assay [2], 53 µM; in assay [6], 46 µM; in [7] it was 32 µM. In addition, the inhibition in assay [3] was determined as 76.8%; in [5] it was 71.6%; in assay [10] it was 85.3%.
Consider `Cc1ccc(OC(=O)c2ccccc2)c(C(=O)c2ccccc2)c1`, for which the values for the Ratio in assay [11] and in [13] were 109 and 105, respectively. Besides, the IC50 in [1] came to 94 µM; in assay [2], 60 µM; in assay [6] it was 69 µM; in assay [7], 46 µM. For the same compound, the inhibition entry in assay [9] and in assay [15] was “inactive” in each case. Also, the inhibition in [5] came to 28.2%; in assay [10] it was 13.9%.

The values above are taken from ChEMBL document CHEMBL1142819, “Synthesis of benzoyl phenyl benzoates as effective inhibitors for phospholipase A2 and hyaluronidase enzymes” (Bioorg Med Chem Lett, 2005).
